Measurements taken from ChEMBL document CHEMBL1148795 (J Med Chem, 2007).
Calls of active or inactive are those of the source. No cut-off for these calls is given here.

What was measured:
[1] = biological target: Human immunodeficiency virus type 1 reverse transcriptase (Human immunodeficiency virus 1, UniProt Q72547); experiment: Inhibition of HIV1 reverse transcriptase
[2] = test system: Human immunodeficiency virus 2; experiment: Antiviral activity against HIV2 ROD in human MT4 cells by MTT assay; conditions: for EC50: Human immunodeficiency virus 2, ROD
[3] = Cytotoxicity against human CEM-SS cells by MTT assay; format: cell-based
[4] = test system: Human immunodeficiency virus 1; experiment: Antiviral activity against HIV1 with RT K103N mutation; format: functional, organism-based
In short: (§1)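 Cytoprotection assay in CEM-SS cells infected with HIV-1 strains engineered to carry the NNRTI-resistance RT mutation (K103N or Y181C). Activity is expressed as the EC50 for protection of the cells from virus-induced cytopathic effect.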

[5] = test system: Human immunodeficiency virus 1; experiment: Antiviral activity against HIV1 with RT Y181C mutation; format: functional, organism-based; in short: as §1
[6] = test system: Human immunodeficiency virus 1; experiment: Antiviral activity against HIV1 3B in human MT4 cells by MTT assay; conditions: for EC50: Human immunodeficiency virus 1, 3B
[7] = test system: Human immunodeficiency virus 1; experiment: Antiviral activity against HIV1 RF in human CEM-SS cells by XTT assay; format: functional, organism-based; conditions: for EC50: Human immunodeficiency virus 1, RF
[8] = Cytotoxicity against human MT4 cells by MTT assay; format: cell-based
[9] = Metabolic stability in rat plasma; format: ADME, cell-free
In short: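 Compounds were incubated in reconstituted rat plasma (two lots, checked with a control compound), with 1,1-diphenylethylene as internal standard. Aliquot supernatants were analysed by HPLC with UV detection. Half-lives came from regression fits of concentration versus time and were averaged over at least two replicates.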

Row | Structure (SMILES) | IC50 [1] [µM] | Activity [2] | CC50 [3] [µM] | EC50 [4] [µM] | EC50 [5] [µM] | EC50 [6] [µM] | EC50 [7] [µM] | CC50 [8] [µM] | half-life [9] [min] | Activity [7] | Activity [6] | EC50 [2] [µM]
1 | COc1c(C)cc(C(=CCCCc2nnc(C)o2)c2cc(C)c(OC)c(C(=O)SC)c2)cc1C(=O)SC | 6.7 | inactive | 5.3 | > 50 | > 100 | 1.3 | 2.2 | 4.4 | 76 | – | – | –
2 | COc1c(C)cc(/C(=C\CCc2nnc(C)o2)c2cccc(C#N)c2)cc1C(=O)SC | 9.3 | inactive | 2.7 | – | – | 1.4 | – | 8.4 | 221 | inactive | – | –
3 | COc1c(C)cc(/C(=C/CCc2nnc(C)o2)c2cc(C)c3onc(OC)c3c2)cc1C(=O)SC | 33 | inactive | 1.2 | – | – | – | – | 1.6 | – | inactive | inactive | –
4 | COc1c(C)cc(/C(=C/CCc2nnc(C)o2)c2cc(C)c3on(C)c(=O)c3c2)cc1C(=O)SC | > 100 | inactive | 17 | – | – | – | – | 37 | – | inactive | inactive | –
5 | COC(=O)c1cc(C(=CCCc2nnc(C)o2)c2cc(C)c(OC)c(C(=O)OC)c2)cc(C)c1OC | 71 | inactive | 40 | – | – | – | – | 37 | 3.3 | – | – | –
6 | COC(=O)c1cc(C(=CCCc2nnn(C)n2)c2cc(C)c(OC)c(C(=O)OC)c2)cc(C)c1OC | 53 | inactive | 9.6 | – | – | – | – | 5 | 24 | inactive | inactive | –
7 | COC(=O)CCC/C=C(\c1cc(C)c(OC)c(C(=O)OC)c1)c1cc(C)c2onc(OC)c2c1 | 0.91 | – | – | – | – | – | – | – | – | – | – | –
8 | COc1c(C)cc(/C(=C\CCc2nnc(C)o2)c2cc(C)c3on(C)c(=O)c3c2)cc1C(=O)SC | 9.2 | inactive | 18 | > 50 | > 100 | 3.7 | 6.4 | 19 | – | – | – | –
9 | COc1c(C)cc(/C(=C/CCCc2nnc(C)o2)c2cc(C)c3onc(OC)c3c2)cc1C(=O)SC | 5.2 | inactive | 0.78 | > 50 | > 100 | – | – | 1.1 | – | inactive | inactive | –
10 | COc1c(C)cc(/C(=C\CCCc2nnc(C)o2)c2ccc(C#N)cc2)cc1C(=O)SC | 3.2 | inactive | 8.9 | 2.3 | > 100 | 0.36 | 0.6 | 36 | 45 | – | – | –
11 | COC(=O)c1cc(C(=CCCc2nnc(C)o2)c2cc(C)c(OC)c(C(=O)SC)c2)cc(C)c1OC | 32 | inactive | 13 | – | – | – | – | 3.9 | 78 | inactive | inactive | –
12 | COC(=O)CCCC=C(c1cc(Br)c(OC)c(C(=O)OC)c1)c1cc(Br)c(OC)c(C(=O)OC)c1 | – | inactive | 13 | – | – | – | – | 91 | 6.2 | – | – | –
13 | COC(=O)c1cc(C(=CCCc2nnn(C)n2)c2cc(C)c(OC)c(C(=O)SC)c2)cc(C)c1OC | 95 | inactive | 1.6 | – | – | – | – | 1.4 | – | inactive | inactive | –
14 | COc1c(C)cc(/C(=C\CCc2nnc(C)o2)c2ccc(C#N)cc2)cc1C(=O)SC | 6.3 | inactive | 5.5 | > 50 | > 100 | 3.2 | 2.1 | 45 | – | – | – | –
15 | COc1c(C)cc(/C(=C/CCc2nnc(C)o2)c2cc(C)c3oc(=O)n(C)c3c2)cc1C(=O)SC | 90 | – | 6.6 | – | – | – | – | 14 | – | inactive | inactive | 5.9
16 | COc1c(C)cc(/C(=C/CCCc2nnc(C)o2)c2ccc(C#N)cc2)cc1C(=O)SC | 0.45 | inactive | 4.8 | > 50 | > 100 | – | – | 7.6 | 41.5 | inactive | inactive | –
17 | COC(=O)c1cc(/C(=C\CCc2nnn(C)n2)c2cccc(C#N)c2)cc(C)c1OC | 7.7 | inactive | 7.4 | – | – | 1.5 | 2.4 | 34 | 42 | – | – | –
18 | Cc1ccnc2c1NC(=O)c1cccnc1N2C1CC1 [NEVIRAPINE] | – | inactive | – | – | – | – | 0.015 | 15 | – | – | – | –

Row | Structure (SMILES) | IC50 [1] [µM] | Activity [2] | CC50 [3] [µM] | EC50 [4] [µM] | EC50 [5] [µM] | EC50 [6] [µM] | EC50 [7] [µM] | CC50 [8] [µM] | half-life [9] [min] | Activity [7] | Activity [6] | EC50 [2] [µM]
19 | COc1c(C)cc(C(=CCCc2nnc(C)o2)c2cc(C)c(OC)c(C(=O)SC)c2)cc1C(=O)SC | > 100 | inactive | 8.1 | – | – | – | – | 5.9 | – | inactive | inactive | –
20 | COc1c(C)cc(C(=CCCc2nnn(C)n2)c2cc(C)c(OC)c(C(=O)SC)c2)cc1C(=O)SC | 67 | inactive | 33 | – | – | – | – | 7 | – | – | inactive | –
21 | COC(=O)c1cc(/C(=C/CCc2nnc(C)o2)c2cc(C)c3oc(=O)n(C)c3c2)cc(C)c1OC | 1 | inactive | 3.2 | > 50 | > 100 | 0.44 | 0.43 | 13 | – | – | – | –
22 | COc1c(C)cc(/C(=C/CCCc2nnc(C)o2)c2cc(C)c3on(C)c(=O)c3c2)cc1C(=O)SC | > 100 | inactive | 12 | – | – | – | – | 25 | – | inactive | inactive | –
23 | COc1c(C)cc(/C(=C\CCc2nnc(C)o2)c2cc(C)c3onc(OC)c3c2)cc1C(=O)SC | 0.9 | inactive | 2.1 | > 50 | > 100 | 0.81 | 0.52 | 4.4 | 1090 | – | – | –
24 | COc1c(C)cc(/C(=C/CCc2nnc(C)o2)c2ccc3oc(=O)n(C)c3c2)cc1C(=O)SC | 2.6 | – | 5.9 | 1 | > 100 | 0.69 | 0.6 | 12 | 739 | – | – | 4.7
25 | O=C1Nc2ccc(Cl)cc2C(C#CC2CC2)(C(F)(F)F)O1 (single isomer, unassigned) [EFAVIRENZ] | – | inactive | – | – | – | – | – | 6 | – | – | – | –
26 | COc1c(C)cc(/C(=C/CCc2nnc(C)o2)c2cccc(C#N)c2)cc1C(=O)SC | 55 | inactive | 1.3 | – | – | – | – | 3.8 | – | inactive | inactive | –
27 | COc1c(C)cc(/C(=C\CCCc2nnc(C)o2)c2cc(C)c3on(C)c(=O)c3c2)cc1C(=O)SC | > 100 | inactive | 6 | – | – | 0.76 | 0.97 | 9.9 | – | – | – | –
28 | COC(=O)c1cc(/C(=C\CCc2nnc(C)o2)c2cc(C)c3on(C)c(=O)c3c2)cc(C)c1OC | 7.4 | inactive | 7.7 | > 50 | > 100 | 2.7 | 3 | 41 | 220 | – | – | –
29 | COc1c(C)cc(/C(=C\CCCc2nnc(C)o2)c2cccc(C#N)c2)cc1C(=O)SC | 0.52 | inactive | 12 | 1.2 | > 100 | 0.83 | 0.5 | 36 | 221 | – | – | –
30 | COC(=O)CCCC=C(c1cc(Cl)c(OC)c(C(=O)OC)c1)c1cc(Cl)c(OC)c(C(=O)OC)c1 | – | – | 32 | – | – | – | 0.01 | 160 | 5.8 | – | – | 25
31 | COc1c(C)cc(/C(=C/CCCc2nnc(C)o2)c2cccc(C#N)c2)cc1C(=O)SC | 7.7 | inactive | 7.2 | – | – | – | – | 8.2 | – | inactive | inactive | –
32 | COc1c(C)cc(/C(=C/CCc2nnc(C)o2)c2ccc(C#N)cc2)cc1C(=O)SC | 48 | inactive | 1.2 | – | – | – | – | 3.2 | – | inactive | inactive | –
33 | COc1c(C)cc(/C(=C\CCc2nnc(C)o2)c2ccc3oncc3c2)cc1C(=O)SC | 7.7 | – | 38 | > 50 | > 100 | – | 2.6 | – | – | – | – | –
34 | COC(=O)c1cc(/C(=C\CCc2nnc(C)o2)c2ccc(C#N)cc2)cc(C)c1OC | 24 | inactive | 28 | – | – | 2 | 3 | 16 | 45 | – | – | –
35 | COC(=O)CCC/C=C(\c1cc(C)c(OC)c(C(=O)OC)c1)c1cc(C)c2oc(=O)n(C)c2c1 | – | inactive | – | – | – | – | – | – | – | – | – | –
36 | COc1c(C)cc(/C(=C/CCCc2nnc(C)o2)c2cc(C)c3oc(=O)n(C)c3c2)cc1C(=O)SC | 36 | inactive | 5.5 | – | – | – | – | 7.7 | – | inactive | inactive | –
